Assay results collected from several papers.
Each line is one published result; the experiments were not run side by side.

With `CCCCOC(=O)N1CCN(C(=O)[C@H](CP(=O)(O)O)NC(=O)c2cc(N3CC[C@H](OC)C3)nc(-c3ccccc3)n2)CC1` the concentration was 0.4 ng/mL (human, plasma; subcutaneous, 8 mg, 24 h, single dose).
`COc1ccc(-c2cc(=O)c3c(OC)cc(OC)cc3o2)cc1` gave a CC50 of over 200 µM (HS27; cell growth or viability, MTT; 24 h).
With `CC(C)CN1C[C@H]2CC[C@@H]3[C@]4(C)COC(C)(C)O[C@@H]4CC[C@@]3(C)[C@@H]2C[C@@H]1C1=CCOC1=O` the cell death was -4.1% (MRC5; cell growth or viability, ATP luminescence; 25 µM, 72 h).
With `C=CCn1c(=O)c2cnc(Nc3ccc(N4CCN(C)CC4)cc3)nc2n1-c1cccc(C(C)(C)O)n1` the concentration was 213 nM (human, plasma; oral, 175 mg, 8 h, single dose).
`COc1cc(OC)c2c(=O)cc(-c3ccccc3Br)oc2c1` has a CC50 of over 200 µM (HS27; cell growth or viability, MTT; 24 h).
`CN(CCC(=O)O)C(=O)c1ccc2c(c1)CC[C@@H]1[C@@H]2CC[C@]2(C)C(c3cncc(F)c3)=CC[C@@H]12` gave an IC50 of over 30 µM (UDP-glucuronosyltransferase 2B4 (UGT2B4, Homo sapiens, UniProt P06133); enzyme activity, inhibitor).
`CC(C)CCN1C[C@H]2CC[C@@H]3[C@]4(C)COC(C)(C)O[C@@H]4CC[C@@]3(C)[C@@H]2C[C@@H]1C1=CCOC1=O` has a cell death of 11.7% (MRC5; cell growth or viability, ATP luminescence; 25 µM, 72 h).
With `COc1ccc(-c2cc(=O)c3c(OC)cc(OC)c(-c4c(OC)cc(OC)c5c(=O)cc(-c6ccc(OC)cc6)oc45)c3o2)cc1` the CC50 was over 200 µM (HS27; cell growth or viability, MTT; 24 h).
For `COc1ccc(CN2C[C@H]3CC[C@@H]4[C@](C)(CO)[C@H](O)CC[C@@]4(C)[C@@H]3C[C@@H]2C2=CCOC2=O)cc1`, the cell death was -1.8% (MRC5; cell growth or viability, ATP luminescence; 25 µM, 72 h).
For `COc1cc(OC)c2c(=O)cc(-c3ccc(N(C)C)cc3)oc2c1`, the CC50 was over 200 µM (HS27; cell growth or viability, MTT; 24 h).
The inhibition of `O=C(O)CSc1nnc(Br)n1-c1ccc(C2CC2)c2ccccc12` is reported as 58% (Solute carrier family 22 member 1 (SLC22A1, Homo sapiens, UniProt O15245); transporter uptake, inhibitor; MDCK-II; 30 µM, 5 min).
With `C[C@@]12COCO[C@@H]1CC[C@]1(C)[C@@H]2CC[C@@H]2CN(Cc3ccccc3)[C@@H](C3=CCOC3=O)C[C@H]21` the cell death was -1.2% (MRC5; cell growth or viability, ATP luminescence; 25 µM, 72 h).
